{
  "source": "ChEMBL document CHEMBL4680065",
  "about": "“Pharmacophore-based screening of diamidine small molecule inhibitors for protein arginine methyltransferases” (RSC Med Chem, 2021)",
  "key": {"[1]": {"target": "T1, Protein arginine N-methyltransferase 1 (Homo sapiens, UniProt Q99873)", "test": "Inhibition of recombinant human His-tagged PRMT1 expressed in Escherichia coli BL21 (DE3) using biotin-labeled histone H4-20 as substrate incubated for 8 mins in presence of [3H]-SAM cofactor by scintillation proximity assay"}, "[2]": {"target": "T1, Protein arginine N-methyltransferase 1", "test": "Non-competitive inhibition of recombinant His-tagged PRMT1 (unknown origin) expressed in Escherichia coli BL21 (DE3) using varying levels of [3H]-SAM as cofactor", "method_in_brief": "(§1)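 His-tagged human PRMT1 was expressed in E. coli BL21(DE3) and Ni-affinity purified. IC50 was measured by SPA at varied SAM or biotinylated H4 peptide (0.3125–4.5 μM), with the other component fixed near its Km (0.5 μM); n = 2.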"}, "[3]": {"target": "T2, Histone-lysine N-methyltransferase EHMT2 (Homo sapiens, UniProt Q96KQ7)", "T2 sequence (Q96KQ7 whole entry)": "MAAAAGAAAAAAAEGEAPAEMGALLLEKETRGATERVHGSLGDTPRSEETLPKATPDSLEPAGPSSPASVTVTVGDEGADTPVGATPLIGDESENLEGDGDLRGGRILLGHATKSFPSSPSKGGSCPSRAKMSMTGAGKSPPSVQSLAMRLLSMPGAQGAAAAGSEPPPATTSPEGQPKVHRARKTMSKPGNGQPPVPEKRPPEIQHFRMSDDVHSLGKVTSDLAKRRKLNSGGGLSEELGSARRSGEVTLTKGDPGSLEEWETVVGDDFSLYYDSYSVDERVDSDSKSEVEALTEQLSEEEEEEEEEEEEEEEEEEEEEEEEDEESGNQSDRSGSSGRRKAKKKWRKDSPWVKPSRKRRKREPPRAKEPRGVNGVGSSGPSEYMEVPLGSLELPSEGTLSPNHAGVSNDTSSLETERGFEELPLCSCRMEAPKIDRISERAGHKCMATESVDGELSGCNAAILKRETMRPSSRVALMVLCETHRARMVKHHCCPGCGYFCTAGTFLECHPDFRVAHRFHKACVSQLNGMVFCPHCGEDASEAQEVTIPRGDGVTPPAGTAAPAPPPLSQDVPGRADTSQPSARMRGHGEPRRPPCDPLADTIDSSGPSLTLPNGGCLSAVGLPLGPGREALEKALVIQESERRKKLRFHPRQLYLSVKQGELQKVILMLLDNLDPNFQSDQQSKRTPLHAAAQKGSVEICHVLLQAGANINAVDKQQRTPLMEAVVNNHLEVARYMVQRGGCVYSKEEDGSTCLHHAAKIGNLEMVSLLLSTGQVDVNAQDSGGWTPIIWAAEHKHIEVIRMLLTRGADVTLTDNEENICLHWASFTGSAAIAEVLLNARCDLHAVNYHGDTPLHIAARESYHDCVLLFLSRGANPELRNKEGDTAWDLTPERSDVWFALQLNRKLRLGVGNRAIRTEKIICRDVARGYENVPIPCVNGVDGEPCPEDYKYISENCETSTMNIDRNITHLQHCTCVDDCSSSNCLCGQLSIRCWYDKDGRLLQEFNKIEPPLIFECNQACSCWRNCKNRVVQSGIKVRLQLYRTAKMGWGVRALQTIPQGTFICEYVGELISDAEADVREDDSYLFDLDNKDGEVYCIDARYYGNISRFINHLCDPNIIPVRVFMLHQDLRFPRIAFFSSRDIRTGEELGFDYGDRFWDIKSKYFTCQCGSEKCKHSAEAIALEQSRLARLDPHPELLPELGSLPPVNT", "test": "Inhibition of recombinant His-tagged human G9a expressed in Escherichia coli BL21 (DE3) using biotin-labeled histone H3-20 peptide as substrate incubated for 30 mins in presence of [3H]-SAM cofactor by scintillation proximity assay", "method_in_brief": "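The inhibitor was serially diluted and added to the enzyme, [3H]-SAM and substrate mixture, and methylated substrate was quantified by scintillation proximity assay. Reactions were held at initial rate, with yield under 10% and substrate near Km. PRMT3, PRMT8 and G9a were His-tagged human proteins, and PRMT7 was GST-tagged, all expressed in E. coli and affinity-purified.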"}, "[4]": {"target": "PRMT5/MEP50 complex (Homo sapiens, UniProt O14744)", "sequence (O14744 whole entry)": "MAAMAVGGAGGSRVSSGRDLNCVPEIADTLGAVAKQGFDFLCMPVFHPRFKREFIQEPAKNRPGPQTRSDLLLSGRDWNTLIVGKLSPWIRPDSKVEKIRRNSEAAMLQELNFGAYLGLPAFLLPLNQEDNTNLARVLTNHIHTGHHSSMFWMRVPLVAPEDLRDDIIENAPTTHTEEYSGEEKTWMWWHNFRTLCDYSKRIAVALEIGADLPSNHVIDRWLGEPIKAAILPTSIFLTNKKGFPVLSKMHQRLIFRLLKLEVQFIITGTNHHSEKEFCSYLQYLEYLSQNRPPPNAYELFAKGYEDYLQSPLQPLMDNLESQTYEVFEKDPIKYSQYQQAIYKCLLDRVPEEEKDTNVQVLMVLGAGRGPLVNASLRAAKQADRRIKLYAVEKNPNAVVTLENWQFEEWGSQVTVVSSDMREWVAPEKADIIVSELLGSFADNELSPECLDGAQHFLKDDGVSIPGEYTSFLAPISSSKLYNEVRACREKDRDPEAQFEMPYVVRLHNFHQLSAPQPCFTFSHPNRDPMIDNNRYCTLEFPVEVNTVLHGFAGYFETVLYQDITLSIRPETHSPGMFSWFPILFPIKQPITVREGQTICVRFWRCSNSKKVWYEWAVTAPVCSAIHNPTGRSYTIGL", "sequence (Q9BQA1 whole entry, further chain)": "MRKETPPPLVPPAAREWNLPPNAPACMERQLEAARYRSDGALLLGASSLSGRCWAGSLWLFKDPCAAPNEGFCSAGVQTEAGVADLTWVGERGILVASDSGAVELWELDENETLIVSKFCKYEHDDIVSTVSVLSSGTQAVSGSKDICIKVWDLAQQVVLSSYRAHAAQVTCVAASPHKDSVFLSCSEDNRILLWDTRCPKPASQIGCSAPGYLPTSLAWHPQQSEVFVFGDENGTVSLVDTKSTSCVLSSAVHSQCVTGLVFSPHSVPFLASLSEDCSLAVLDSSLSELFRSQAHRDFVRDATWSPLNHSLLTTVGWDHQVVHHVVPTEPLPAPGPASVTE", "test": "Inhibition of PRMT5/MEP50 (unknown origin) using biotin-labeled histone H4-20 peptide as substrate incubated for 8 mins in presence of [3H]-SAM cofactor by scintillation proximity assay", "assay_type": "protein-complex assay", "method_in_brief": "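Part of a methyltransferase selectivity panel. Test compound was serially diluted into a mixture of enzyme, [3H]-SAM cofactor and substrate. Methylated substrate was quantified by scintillation proximity assay. Reactions were held at initial-rate conditions with substrate turnover under 10%, and substrate concentrations were near Km.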"}, "[5]": {"target": "T1, Protein arginine N-methyltransferase 1", "test": "Non-competitive inhibition of recombinant His-tagged PRMT1 (unknown origin) expressed in Escherichia coli BL21 (DE3) using varying levels of biotin-labeled histone H4-20 as substrate", "method_in_brief": "as §1"}, "[6]": {"target": "PRMT5/MEP50 complex (Homo sapiens) (UniProt O14744+Q9BQA1)", "test": "Inhibition of PRMT5/MEP50 (unknown origin) assessed as residual activity at 10 uM using biotin-labeled histone H4-20 peptide as substrate incubated for 8 mins in presence of [3H]-SAM cofactor by scintillation proximity assay relative to control", "assay_type": "protein-complex assay", "method_in_brief": "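Single-point profiling used 10 μM inhibitor added to the enzyme, [3H]-SAM and substrate mixture. Methylated substrate was quantified by scintillation proximity assay. Reactions were held at initial rate, with yield under 10% and substrate near Km. Enzyme, [3H]-SAM and substrate final levels are given in the supplement.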"}, "[7]": {"target": "T3, Histone-arginine methyltransferase CARM1 (Homo sapiens, UniProt Q86X55)", "T3 sequence (Q86X55 whole entry)": "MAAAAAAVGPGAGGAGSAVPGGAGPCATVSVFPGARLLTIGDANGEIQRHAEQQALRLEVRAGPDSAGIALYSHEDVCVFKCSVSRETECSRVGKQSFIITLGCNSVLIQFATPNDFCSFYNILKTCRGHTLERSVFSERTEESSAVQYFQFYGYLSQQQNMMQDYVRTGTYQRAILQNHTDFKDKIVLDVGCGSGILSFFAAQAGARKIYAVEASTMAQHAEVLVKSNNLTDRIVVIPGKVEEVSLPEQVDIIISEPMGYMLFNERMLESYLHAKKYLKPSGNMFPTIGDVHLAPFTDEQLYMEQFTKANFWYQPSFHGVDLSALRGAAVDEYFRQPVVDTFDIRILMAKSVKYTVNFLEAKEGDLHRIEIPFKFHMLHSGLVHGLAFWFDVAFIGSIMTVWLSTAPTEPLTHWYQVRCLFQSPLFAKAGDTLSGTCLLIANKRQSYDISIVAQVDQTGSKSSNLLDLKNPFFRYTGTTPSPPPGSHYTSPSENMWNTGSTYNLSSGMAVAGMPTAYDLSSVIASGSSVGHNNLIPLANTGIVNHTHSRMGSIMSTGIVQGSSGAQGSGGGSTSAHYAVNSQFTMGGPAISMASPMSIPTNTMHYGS", "test": "Inhibition of recombinant GST-tagged CARM1 (unknown origin) expressed in Escherichia coli using […] incubated for 120 mins in presence of [3H]-SAM cofactor by radioactive filter plate assay"}},
  "note": "Activity calls are given as the source filed them. The calls are words filed in the database; no cut-off is given here.",
  "data": [
    {"molecule": "N=C(N)c1ccc(Nc2ccc(-c3cc4ccc(C(=N)N)cc4[nH]3)cc2)cc1", "values": [
      {"measurement": "IC50", "setting": "[1]", "value": 2.6, "unit": "µM"},
      {"measurement": "inhibition", "setting": "[2]", "value": "Active"},
      {"measurement": "IC50", "setting": "[3]", "value": 3.7, "unit": "µM"},
      {"measurement": "IC50", "setting": "[4]", "value": 6.8, "unit": "µM"},
      {"measurement": "inhibition", "setting": "[5]", "value": "Active"},
      {"measurement": "Activity", "setting": "[6]", "value": 35.1, "unit": "%"},
      {"measurement": "IC50", "setting": "[7]", "value": 27.6, "unit": "µM"}
    ]}
  ]
}
